According to ChEMBL document CHEMBL1142148, “Antibiotic susceptibility profile of bifidobacteria as affected by oxgall, acid, and hydrogen peroxide stress” (2007):
In brackets after ≈: the same amount, converted by molar mass.

How the values were obtained:
[1] = test system: Bifidobacterium breve; experiment: Antimicrobial activity against 90 mins hydrogen peroxide-stressed Bifidobacterium breve ATCC 15700 after 18 hrs; type: functional
Method in brief: (§1)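 Stress applied for 90 min at 37°C under anaerobic conditions, using MRS (initial pH 6.5) containing H2O2 at each strain's own inhibitory concentration. The H2O2 level was set beforehand by microplate tolerance testing. Challenged cells were regrown in MRS for 24 h (footnote: 18 h) before MIC testing by broth microdilution. Median of four repetitions.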

[2] = test system: Bifidobacterium bifidum; experiment: Antimicrobial activity against 90 mins hydrogen peroxide-stressed Bifidobacterium bifidum BB12 after 18 hrs; type: functional; method in brief: as §1
[3] = test system: Bifidobacterium bifidum; experiment: Antimicrobial activity against 90 mins oxgall-stressed Bifidobacterium bifidum BB12 after 18 hrs; type: functional
Method in brief: (§2)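 Cells pelleted from mid-log MRS culture and resuspended in MRS (initial pH 6.5) with 0.3% (wt/vol) oxgall for 90 min anaerobically at 37°C. They were then regrown in MRS pH 6.5 for 24 h (footnote: 18 h) anaerobically and tested for MIC by the same broth microdilution assay. Median of four repetitions.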

[4] = test system: Bifidobacterium animalis; experiment: Antimicrobial activity against 90 mins hydrogen peroxide-stressed Bifidobacterium animalis ATCC 27536 after 18 hrs; type: functional; method in brief: as §1
[5] = test system: Bifidobacterium bifidum; experiment: Antimicrobial activity against 60 min 1 M HCl-stressed Bifidobacterium bifidum R0071 after 18 hrs; type: functional
Method in brief: (§3)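 Mid-log MRS culture pelleted and resuspended in MRS broth brought to pH 2.0 with 1 M HCl, held anaerobically at 37°C for 60 min, then subcultured in MRS (pH 6.5) for 24 h anaerobically before MIC testing by broth microdilution (as for unstressed cells). Table footnote gives 18 h anaerobic regrowth after the stress. MIC is the median of four repetitions.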

[6] = test system: Bifidobacterium animalis; experiment: Antimicrobial activity against 60 min 1 M HCl-stressed Bifidobacterium animalis ATCC 27536 after 18 hrs; type: functional; method in brief: as §3
[7] = test system: Bifidobacterium longum; experiment: Antimicrobial activity against Bifidobacterium longum P/N 601377; type: functional
Method in brief: (§4)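 Broth microdilution in MRS plus 0.05% L-cysteine-HCl. Mid-log culture adjusted to OD650 0.1, giving about 2.5 × 10^4 to 5.0 × 10^4 CFU/well, then added to twofold serial dilutions of agent. Plates incubated anaerobically at 37°C for 18 h and read at OD650. MIC is the lowest concentration matching the uninoculated blank OD, taken as the median of four repeats.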

[8] = test system: Bifidobacterium breve; experiment: Antimicrobial activity against 90 mins hydrogen peroxide-stressed Bifidobacterium breve R0070 after 18 hrs; type: functional; method in brief: as §1
[9] = test system: Bifidobacterium animalis; experiment: Antimicrobial activity against 90 mins oxgall-stressed Bifidobacterium animalis ATCC 27536 after 18 hrs; type: functional; method in brief: as §2
[10] = test system: Bifidobacterium thermophilum; experiment: Antimicrobial activity against 90 mins oxgall-stressed Bifidobacterium thermophilum ATCC 25866 after 18 hrs; type: functional; method in brief: as §2
[11] = test system: Bifidobacterium bifidum; experiment: Antimicrobial activity against 90 mins hydrogen peroxide-stressed Bifidobacterium bifidum R0071 after 18 hrs; type: functional; method in brief: as §1
[12] = Antimicrobial activity against Bifidobacterium infantis ATCC 15697; type: functional, Bifidobacterium longum subsp. infantis; conditions: Bifidobacterium longum; method in brief: as §4
[13] = test system: Bifidobacterium longum; experiment: Antimicrobial activity against 90 mins oxgall-stressed Bifidobacterium longum R0175 after 18 hrs; type: functional; method in brief: as §2
[14] = test system: Bifidobacterium thermophilum; experiment: Antimicrobial activity against 90 mins hydrogen peroxide-stressed Bifidobacterium thermophilum ATCC 25866 after 18 hrs; type: functional; method in brief: as §1
[15] = test system: Bifidobacterium breve; experiment: Antimicrobial activity against 90 mins oxgall-stressed Bifidobacterium breve R0070 after 18 hrs; type: functional; method in brief: as §2
[16] = test system: Bifidobacterium pseudolongum; experiment: Antimicrobial activity against 60 min 1 M HCl-stressed Bifidobacterium pseudolongum ATCC 25562 after 18 hrs; type: functional; method in brief: as §3
[17] = test system: Bifidobacterium bifidum; experiment: Antimicrobial activity against 90 mins oxgall-stressed Bifidobacterium bifidum ATCC 15696 after 18 hrs; type: functional; method in brief: as §2
[18] = test system: Bifidobacterium pseudolongum; experiment: Antimicrobial activity against 90 mins oxgall-stressed Bifidobacterium pseudolongum ATCC 25562 after 18 hrs; type: functional; method in brief: as §2
[19] = test system: Bifidobacterium longum; experiment: Antimicrobial activity against 60 min 1 M HCl-stressed Bifidobacterium longum ATCC 15707 after 18 hrs; type: functional; method in brief: as §3
[20] = test system: Bifidobacterium longum; experiment: Antimicrobial activity against 90 mins hydrogen peroxide-stressed Bifidobacterium longum P/N 601377 after 18 hrs; type: functional; method in brief: as §1
[21] = Antimicrobial activity against 90 mins oxgall-stressed Bifidobacterium infantis ATCC 15697 after 18 hrs; type: functional, Bifidobacterium longum subsp. infantis; conditions: Bifidobacterium longum; method in brief: as §2
[22] = test system: Bifidobacterium longum; experiment: Antimicrobial activity against 90 mins oxgall-stressed Bifidobacterium longum ATCC 15708 after 18 hrs; type: functional; method in brief: as §2
[23] = test system: Bifidobacterium longum; experiment: Antimicrobial activity against Bifidobacterium longum ATCC 15707; type: functional; method in brief: as §4
[24] = test system: Bifidobacterium thermophilum; experiment: Antimicrobial activity against Bifidobacterium thermophilum ATCC 25866; type: functional; method in brief: as §4
[25] = test system: Bifidobacterium breve; experiment: Antimicrobial activity against 60 min 1 M HCl-stressed Bifidobacterium breve ATCC 15700 after 18 hrs; type: functional; method in brief: as §3
[26] = test system: Bifidobacterium breve; experiment: Antimicrobial activity against Bifidobacterium breve R0070; type: functional; method in brief: as §4
[27] = test system: Bifidobacterium thermophilum; experiment: Antimicrobial activity against 60 min 1 M HCl-stressed Bifidobacterium thermophilum ATCC 25866 after 18 hrs; type: functional; method in brief: as §3
[28] = test system: Bifidobacterium animalis; experiment: Antimicrobial activity against Bifidobacterium animalis ATCC 27536; type: functional; method in brief: as §4
[29] = test system: Bifidobacterium longum; experiment: Antimicrobial activity against 90 mins oxgall-stressed Bifidobacterium longum P/N 601377 after 18 hrs; type: functional; method in brief: as §2
[30] = test system: Bifidobacterium breve; experiment: Antimicrobial activity against 90 mins oxgall-stressed Bifidobacterium breve ATCC 15700 after 18 hrs; type: functional; method in brief: as §2
[31] = test system: Bifidobacterium bifidum; experiment: Antimicrobial activity against 60 min 1 M HCl-stressed Bifidobacterium bifidum BB12 after 18 hrs; type: functional; method in brief: as §3
[32] = test system: Bifidobacterium longum; experiment: Antimicrobial activity against 90 mins hydrogen peroxide-stressed Bifidobacterium longum R0175 after 18 hrs; type: functional; method in brief: as §1
[33] = test system: Bifidobacterium longum; experiment: Antimicrobial activity against 90 mins hydrogen peroxide-stressed Bifidobacterium longum ATCC 15708 after 18 hrs; type: functional; method in brief: as §1
[34] = test system: Bifidobacterium bifidum; experiment: Antimicrobial activity against 90 mins oxgall-stressed Bifidobacterium bifidum R0071 after 18 hrs; type: functional; method in brief: as §2
[35] = test system: Bifidobacterium bifidum; experiment: Antimicrobial activity against Bifidobacterium bifidum BB12; type: functional; method in brief: as §4
[36] = test system: Bifidobacterium bifidum; experiment: Antimicrobial activity against Bifidobacterium bifidum ATCC 15696; type: functional; method in brief: as §4
[37] = Antimicrobial activity against 60 min 1 M HCl-stressed Bifidobacterium infantis ATCC 15697 after 18 hrs; type: functional, Bifidobacterium longum subsp. infantis; conditions: Bifidobacterium longum; method in brief: as §3
[38] = test system: Bifidobacterium longum; experiment: Antimicrobial activity against 60 min 1 M HCl-stressed Bifidobacterium longum P/N 601377 after 18 hrs; type: functional; method in brief: as §3
[39] = test system: Bifidobacterium longum; experiment: Antimicrobial activity against 60 min 1 M HCl-stressed Bifidobacterium longum R0175 after 18 hrs; type: functional; method in brief: as §3
[40] = test system: Bifidobacterium longum; experiment: Antimicrobial activity against 90 mins hydrogen peroxide-stressed Bifidobacterium longum ATCC 15707 after 18 hrs; type: functional; method in brief: as §1
[41] = test system: Bifidobacterium longum; experiment: Antimicrobial activity against Bifidobacterium longum ATCC 15708; type: functional; method in brief: as §4
[42] = test system: Bifidobacterium longum; experiment: Antimicrobial activity against 90 mins oxgall-stressed Bifidobacterium longum ATCC 15707 after 18 hrs; type: functional; method in brief: as §2
[43] = test system: Bifidobacterium longum; experiment: Antimicrobial activity against Bifidobacterium longum R0175; type: functional; method in brief: as §4
[44] = test system: Bifidobacterium breve; experiment: Antimicrobial activity against Bifidobacterium breve ATCC 15700; type: functional; method in brief: as §4
[45] = test system: Bifidobacterium bifidum; experiment: Antimicrobial activity against Bifidobacterium bifidum R0071; type: functional; method in brief: as §4
[46] = test system: Bifidobacterium pseudolongum; experiment: Antimicrobial activity against Bifidobacterium pseudolongum ATCC 25562; type: functional; method in brief: as §4
[47] = test system: Bifidobacterium breve; experiment: Antimicrobial activity against 60 min 1 M HCl-stressed Bifidobacterium breve R0070 after 18 hrs; type: functional; method in brief: as §3

MIC [1]: 500 µg/mL (≈ 860 µM) | MIC [2]: 250 µg/mL (≈ 430 µM) | MIC [3]: 500 µg/mL (≈ 860 µM) | MIC [4]: 250 µg/mL (≈ 430 µM) | MIC [5]: 250 µg/mL (≈ 430 µM) | MIC [6]: 125 µg/mL (≈ 215 µM) | MIC [7]: 125 µg/mL (≈ 215 µM) | MIC [8]: 250 µg/mL (≈ 430 µM) | MIC [9]: 125 µg/mL (≈ 215 µM) | MIC [10]: 250 µg/mL (≈ 430 µM) | MIC [11]: 250 µg/mL (≈ 430 µM) | MIC [12]: 250 µg/mL (≈ 430 µM) | MIC [13]: 125 µg/mL (≈ 215 µM) | MIC [14]: 500 µg/mL (≈ 860 µM) | MIC [15]: 125 µg/mL (≈ 215 µM) | MIC [16]: 250 µg/mL (≈ 430 µM) | MIC [17]: 1.9 µg/mL (≈ 3.27 µM) | MIC [18]: 250 µg/mL (≈ 430 µM) | MIC [19]: 250 µg/mL (≈ 430 µM) | MIC [20]: 125 µg/mL (≈ 215 µM) | MIC [21]: 250 µg/mL (≈ 430 µM) | MIC [22]: 250 µg/mL (≈ 430 µM) | MIC [23]: 250 µg/mL (≈ 430 µM) | MIC [24]: 250 µg/mL (≈ 430 µM) | MIC [25]: 125 µg/mL (≈ 215 µM) | MIC [26]: 15.6 µg/mL (≈ 26.8 µM) | MIC [27]: 250 µg/mL (≈ 430 µM) | MIC [28]: 250 µg/mL (≈ 430 µM) | MIC [29]: 125 µg/mL (≈ 215 µM) | MIC [30]: 250 µg/mL (≈ 430 µM) | MIC [31]: 125 µg/mL (≈ 215 µM) | MIC [32]: 250 µg/mL (≈ 430 µM) | MIC [33]: 500 µg/mL (≈ 860 µM) | MIC [34]: 125 µg/mL (≈ 215 µM) | MIC [35]: 250 µg/mL (≈ 430 µM) | MIC [36]: 250 µg/mL (≈ 430 µM) | MIC [37]: 250 µg/mL (≈ 430 µM) | MIC [38]: 62.5 µg/mL (≈ 107 µM) | MIC [39]: 31.2 µg/mL (≈ 53.6 µM) | MIC [40]: 62.5 µg/mL (≈ 107 µM) | MIC [41]: 250 µg/mL (≈ 430 µM) | MIC [42]: 62.5 µg/mL (≈ 107 µM) | MIC [43]: 62.5 µg/mL (≈ 107 µM) | MIC [44]: 250 µg/mL (≈ 430 µM) | MIC [45]: 250 µg/mL (≈ 430 µM) | MIC [46]: 250 µg/mL (≈ 430 µM) | MIC [47]: 125 µg/mL (≈ 215 µM)
SMILES: CN[C@@H]1[C@H](O[C@H]2[C@H](O[C@H]3[C@H](O)[C@@H](O)[C@H](N=C(N)N)[C@@H](O)[C@@H]3N=C(N)N)O[C@@H](C)[C@]2(O)C=O)O[C@@H](CO)[C@H](O)[C@H]1O [STREPTOMYCIN]
